{
  "source": "ChEMBL document CHEMBL2331117",
  "about": "(J Med Chem, 2013)",
  "key": {"[1]": {"test": "Drug uptake in tumor of athymic mouse xenografted with human MCF7 cells at 100 mg/kg, po after 8 hrs", "type": "ADME, organism-based, Neoplasm", "set-up": "dose 100 mg/kg, route oral", "details": "read-out: Drug uptake"}, "[2]": {"test": "Drug uptake in tumor of athymic mouse xenografted with human MCF7 cells at 100 mg/kg, po after 1 hr", "type": "ADME, organism-based, Neoplasm", "set-up": "dose 100 mg/kg, route oral", "details": "read-out: Drug uptake"}, "Mus musculus [3]": {"system": "Mus musculus", "test": "In vivo inhibition of mTORC1-mediated phosphorylation of 4EBP1 at ([…]) in human MCF7 cells xenografted into athymic nude mouse at 100 mg/kg, po after 24 hrs by Western blotting analysis relative to control", "type": "functional", "details": "MCF7, 24 h"}, "Mus musculus [4]": {"system": "Mus musculus", "test": "In vivo inhibition of mTORC1-mediated phosphorylation of 4EBP1 at ([…]) in human MCF7 cells xenografted into athymic nude mouse at 100 mg/kg, po after 8 hrs by Western blotting analysis relative to control", "type": "functional", "details": "MCF7, 8 h", "procedure,_shortened": "(§1)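 MCF-7 cells (DMEM, 10% FBS) were implanted subcutaneously at 5 × 10^6 cells in 50% cold HBSS/50% growth-factor-reduced matrigel into the hindflank of 5−8 week old female nude mice. At tumor size 40−150 mg, mice received a single oral dose of 100 mg/kg. Tumor lysates were pooled per group. Phospho-AKT (S473, T308), p70S6K (T389), S6 (S240/244) and 4E-BP1 (T37/46) were measured by Western blot normalized to α-tubulin.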"}, "Mus musculus [5]": {"system": "Mus musculus", "test": "In vivo inhibition of mTORC2-mediated phosphorylation of AKT at […] in human MCF7 cells xenografted into athymic nude mouse at 100 mg/kg, po after 4 hrs by Western blotting analysis relative to control", "type": "functional", "details": "MCF7, 4 h", "procedure,_shortened": "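Human MCF-7 cells were implanted subcutaneously into the hindflank of female nude mice aged 5−8 weeks, at 5 × 10^6 cells in 50% cold HBSS/50% growth-factor-reduced matrigel. At a tumor size of 40−150 mg, mice got one oral dose. Tumor lysates were pooled per group. Phospho-AKT (T308) was read by Western blot and normalized to α-tubulin.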"}, "Mus musculus [6]": {"system": "Mus musculus", "test": "In vivo inhibition of mTORC2-mediated phosphorylation of AKT at […] in human MCF7 cells xenografted into athymic nude mouse at 100 mg/kg, po after 1 hr by Western blotting analysis relative to control", "type": "functional", "details": "MCF7, 1 h", "procedure,_shortened": "as §1"}, "[7]": {"test": "Plasma concentration in athymic mouse plasma xenografted with human PC3 cells at 100 mg/kg, po after 16 hrs", "type": "ADME, organism-based, PC-3", "set-up": "dose 100 mg/kg, route oral"}, "Focal adhesion kinase 1": {"target": "Focal adhesion kinase 1 (Homo sapiens, UniProt Q05397)", "sequence (Q05397 whole entry)": "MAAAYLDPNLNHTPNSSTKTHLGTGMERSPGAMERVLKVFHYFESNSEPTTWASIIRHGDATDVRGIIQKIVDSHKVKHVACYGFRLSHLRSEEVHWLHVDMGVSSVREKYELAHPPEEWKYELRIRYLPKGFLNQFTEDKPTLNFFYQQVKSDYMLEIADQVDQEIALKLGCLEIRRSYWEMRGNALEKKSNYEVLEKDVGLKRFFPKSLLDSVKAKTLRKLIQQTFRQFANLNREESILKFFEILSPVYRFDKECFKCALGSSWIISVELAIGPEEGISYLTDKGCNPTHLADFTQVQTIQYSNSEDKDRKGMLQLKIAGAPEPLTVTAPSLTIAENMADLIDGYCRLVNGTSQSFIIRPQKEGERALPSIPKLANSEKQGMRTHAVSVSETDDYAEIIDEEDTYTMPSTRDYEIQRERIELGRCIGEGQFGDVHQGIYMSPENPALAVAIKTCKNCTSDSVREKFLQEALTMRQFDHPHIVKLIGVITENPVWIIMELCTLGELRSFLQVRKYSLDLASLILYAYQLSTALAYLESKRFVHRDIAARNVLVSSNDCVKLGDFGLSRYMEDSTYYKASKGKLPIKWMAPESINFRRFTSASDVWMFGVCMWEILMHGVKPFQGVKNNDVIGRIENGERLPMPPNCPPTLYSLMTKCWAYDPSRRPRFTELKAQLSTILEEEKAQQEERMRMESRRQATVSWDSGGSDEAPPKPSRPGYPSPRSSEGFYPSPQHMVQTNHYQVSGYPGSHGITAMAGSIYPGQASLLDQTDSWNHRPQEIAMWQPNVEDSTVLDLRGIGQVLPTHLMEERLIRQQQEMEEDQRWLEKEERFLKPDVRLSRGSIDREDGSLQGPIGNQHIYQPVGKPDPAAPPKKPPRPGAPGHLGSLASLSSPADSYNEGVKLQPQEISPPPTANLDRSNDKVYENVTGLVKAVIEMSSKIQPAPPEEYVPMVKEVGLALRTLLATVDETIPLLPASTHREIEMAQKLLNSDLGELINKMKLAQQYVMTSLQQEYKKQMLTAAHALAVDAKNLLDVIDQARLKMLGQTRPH", "test": "Inhibition of FAK (unknown origin)", "procedure,_shortened": "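Part of a 141-protein-kinase selectivity panel run either in house or by an outside contract lab. IC50 is reported as the average of at least two determinations.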"}, "[8]": {"target": "Serine/threonine-protein kinase mTOR (Homo sapiens) (UniProt P42345)", "test": "Competitive inhibition of mTOR (unknown origin) in presence of ATP"}, "[9]": {"test": "Oral bioavailability in cynomolgus monkey at 3 mg/kg", "type": "ADME, organism-based, Macaca fascicularis", "details": "in vivo", "procedure,_shortened": "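Male cynomolgus monkeys received 3 mg/kg intravenously and by oral gavage as a solution in EPW (5% ethanol/45% PEG400/water + 1:1.5 HCl m/m).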"}, "[10]": {"test": "Volume of distribution at steady state in cynomolgus monkey at 3 mg/kg, iv", "type": "ADME, organism-based, Macaca fascicularis", "set-up": "dose 3 mg/kg, route intravenous", "details": "in vivo, read-out: Vdss"}, "[11]": {"test": "Volume of distribution at steady state in CD rat at 3 mg/kg, iv", "type": "ADME, organism-based", "set-up": "dose 3 mg/kg, route intravenous", "details": "in vivo, read-out: Vdss"}, "[12]": {"test": "Clearance in CD rat at 3 mg/kg, iv", "type": "ADME, organism-based", "set-up": "dose 3 mg/kg, route intravenous", "details": "in vivo", "procedure,_shortened": "(§2)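 Single-dose PK: female athymic nude mice (10 mg/kg), female CD rats and male beagle dogs (3 mg/kg), male cynomolgus monkeys (3 mg/kg), given iv and by oral gavage. Solution in EPW (5% ethanol/45% PEG400/water), with 1:2 HCl (m/m) for mouse, rat and dog and 1:1.5 HCl (m/m) for monkey. Plasma levels followed over 24 h.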"}, "[13]": {"test": "AUC (0 to infinity) in cynomolgus monkey at 3 mg/kg, po", "type": "ADME, organism-based, Macaca fascicularis", "set-up": "dose 3 mg/kg, route oral, time infinity", "details": "plasma", "procedure,_shortened": "as §2"}, "[14]": {"test": "Tmax in CD rat at 3 mg/kg, po", "type": "ADME, organism-based", "set-up": "dose 3 mg/kg, route oral", "details": "in vivo"}, "[15]": {"test": "Tmax in Beagle dog at 3 mg/kg, po", "type": "ADME, organism-based, Canis lupus familiaris", "set-up": "dose 3 mg/kg, route oral", "details": "in vivo"}, "[16]": {"test": "Cmax in Beagle dog at 3 mg/kg, iv", "type": "ADME, organism-based, Canis lupus familiaris", "set-up": "dose 3 mg/kg, route intravenous", "details": "in vivo", "procedure,_shortened": "as §2"}, "[17]": {"test": "Cmax in Beagle dog at 3 mg/kg, po", "type": "ADME, organism-based, Canis lupus familiaris", "set-up": "dose 3 mg/kg, route oral", "details": "in vivo", "procedure,_shortened": "as §2"}, "Plasma": {"system": "Plasma", "test": "Plasma concentration in athymic mouse plasma xenografted with human MCF7 cells at 100 mg/kg, po after 24 hrs", "type": "ADME, organism-based", "set-up": "dose 100 mg/kg, route oral", "details": "in vivo, BLD = below limit of detection", "procedure,_shortened": "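MCF-7 cells (5 × 10^6, in 50% cold HBSS/50% growth-factor-reduced matrigel) were implanted subcutaneously in the hindflank of 5–8 week old female nude mice. At 40–150 mg tumour size, mice received a single oral dose of 100 mg/kg, and plasma was sampled at the listed times after dosing.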"}, "[18]": {"test": "Metabolic stability in dog liver microsomes after 30 mins", "type": "ADME, Canis lupus familiaris, Microsome", "details": "read-out: Stability"}, "[19]": {"target": "Serine/threonine-protein kinase pim-1 (Homo sapiens, UniProt P11309)", "sequence (P11309 whole entry)": "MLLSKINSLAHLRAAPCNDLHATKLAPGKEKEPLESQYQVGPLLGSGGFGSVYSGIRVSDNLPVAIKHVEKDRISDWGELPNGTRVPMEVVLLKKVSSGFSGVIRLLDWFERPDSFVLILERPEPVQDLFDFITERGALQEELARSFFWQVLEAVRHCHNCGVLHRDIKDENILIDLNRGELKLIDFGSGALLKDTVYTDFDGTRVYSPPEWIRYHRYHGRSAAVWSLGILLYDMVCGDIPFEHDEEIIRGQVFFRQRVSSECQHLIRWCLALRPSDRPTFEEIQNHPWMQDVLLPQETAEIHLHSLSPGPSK", "test": "Inhibition of PIM1 (unknown origin)"}, "Mus musculus [20]": {"system": "Mus musculus", "test": "In vivo inhibition of mTORC1-mediated phosphorylation of pS6 at (serine 240/244) in human PC3 cells xenografted into athymic nude mouse at 100 mg/kg, po after 16 hrs by Western blotting analysis relative to control", "type": "functional", "details": "PC-3, 16 h", "procedure,_shortened": "(§3)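 PC-3 cells grown in DMEM with 20% FBS were implanted subcutaneously at 3 × 10^6 cells in ice-cold HBSS into the hindflank of 5−8 week old male nude mice. At tumor size 200−500 mg, mice received a single oral dose of 100 mg/kg. Plasma and tumors were collected at 1, 4, 8, 16, 24 and 32 h. Tumor lysates from each group (n = 5) were pooled. Phospho-proteins were quantified by Western blot and normalized to α-tubulin.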"}, "Mus musculus [21]": {"system": "Mus musculus", "test": "In vivo inhibition of mTORC2-mediated phosphorylation of AKT at […] in human PC3 cells xenografted into athymic nude mouse at 100 mg/kg, po after 24 hrs by Western blotting analysis relative to control", "type": "functional", "details": "PC-3, 24 h", "procedure,_shortened": "(§4)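 Human PC-3 cells were implanted subcutaneously into the hindflank of male nude mice aged 5−8 weeks, at 3 × 10^6 cells (passages 10−14, >95% viability) in ice-cold HBSS. At a tumor size of 200−500 mg, mice got one oral 100 mg/kg dose. Tumors were taken at 1, 4, 8, 16, 24 and 32 h. Lysates (n = 5 per group) were pooled, and phospho-AKT (T308) was read by Western blot, normalized to α-tubulin.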"}, "Mus musculus [22]": {"system": "Mus musculus", "test": "In vivo inhibition of mTORC2-mediated phosphorylation of AKT at […] in human PC3 cells xenografted into athymic nude mouse at 100 mg/kg, po after 16 hrs by Western blotting analysis relative to control", "type": "functional", "details": "PC-3, 16 h", "procedure,_shortened": "as §4"}, "Mus musculus [23]": {"system": "Mus musculus", "test": "In vivo inhibition of mTORC2-mediated phosphorylation of AKT at serine 473 in human PC3 cells xenografted into athymic nude mouse at 100 mg/kg, po after 8 hrs by Western blotting analysis relative to control", "type": "functional", "details": "PC-3, 8 h", "procedure,_shortened": "as §3"}, "Mus musculus [24]": {"system": "Mus musculus", "test": "In vivo inhibition of mTORC2-mediated phosphorylation of AKT at serine 473 in human PC3 cells xenografted into athymic nude mouse at 100 mg/kg, po after 4 hrs by Western blotting analysis relative to control", "type": "functional", "details": "PC-3, 4 h", "procedure,_shortened": "as §3"}},
  "note": "Active and inactive are the calls of the source. No cut-off for these calls is given here.",
  "data": [
    {"smiles": "Cc1c(C(=O)N2CCOc3ccc(-c4ccc(N)nc4)cc3C2)ccc(S(C)(=O)=O)c1F", "values": [
      {"measurement": "concentration at 8 h", "setting": "[1]", "result": 16.6, "unit": "µM"},
      {"measurement": "concentration at 1 h", "setting": "[2]", "result": 36.1, "unit": "µM"},
      {"measurement": "inhibition in vivo at 100 mg/kg", "setting": "Mus musculus [3]", "result": -17, "unit": "%"},
      {"measurement": "inhibition in vivo at 100 mg/kg", "setting": "Mus musculus [4]", "result": 88, "unit": "%"},
      {"measurement": "inhibition in vivo at 100 mg/kg", "setting": "Mus musculus [5]", "result": 13, "unit": "%"},
      {"measurement": "inhibition in vivo at 100 mg/kg", "setting": "Mus musculus [6]", "result": 6, "unit": "%"},
      {"measurement": "concentration at 16 h", "setting": "[7]", "result": 6.17, "unit": "µM"},
      {"measurement": "IC50", "setting": "Focal adhesion kinase 1", "result": "> 3.5", "unit": "µM"},
      {"measurement": "inhibition", "setting": "[8]", "result": "Active"},
      {"measurement": "bioavailability", "setting": "[9]", "result": 53.4, "unit": "%"},
      {"measurement": "Vd", "setting": "[10]", "result": 6.42, "unit": "L/kg"},
      {"measurement": "Vd", "setting": "[11]", "result": 1.27, "unit": "L/kg"},
      {"measurement": "clearance", "setting": "[12]", "result": 21.2, "unit": "mL/min/kg"},
      {"measurement": "AUC(0-inf)", "setting": "[13]", "result": 0.7, "unit": "µM·h"},
      {"measurement": "Tmax", "setting": "[14]", "result": 30, "unit": "min"},
      {"measurement": "Tmax", "setting": "[15]", "result": 1, "unit": "h"},
      {"measurement": "Cmax", "setting": "[16]", "result": 2280, "unit": "nM"},
      {"measurement": "Cmax", "setting": "[17]", "result": 1660, "unit": "nM"},
      {"measurement": "Cp", "setting": "Plasma", "result": "BLD"},
      {"measurement": "remaining at 0.5 h", "setting": "[18]", "result": 82, "unit": "%"},
      {"measurement": "IC50", "setting": "[19]", "result": "> 3.5", "unit": "µM"},
      {"measurement": "inhibition in vivo at 100 mg/kg", "setting": "Mus musculus [20]", "result": 71, "unit": "%"},
      {"measurement": "inhibition in vivo at 100 mg/kg", "setting": "Mus musculus [21]", "result": 11, "unit": "%"},
      {"measurement": "inhibition in vivo at 100 mg/kg", "setting": "Mus musculus [22]", "result": 36, "unit": "%"},
      {"measurement": "inhibition in vivo at 100 mg/kg", "setting": "Mus musculus [23]", "result": 83, "unit": "%"},
      {"measurement": "inhibition in vivo at 100 mg/kg", "setting": "Mus musculus [24]", "result": 81, "unit": "%"}
    ]}
  ]
}
